Measurements published in ChEMBL document CHEMBL1955746, “Synthesis and P2Y₂ receptor agonist activities of uridine 5'-phosphonate analogues” (Bioorg Med Chem, 2012).
Calls of active or inactive are those of the source. The calls are words filed in the database; no cut-off is given here.

Columns and labels:
Type in all cases: functional, cell-based
P2Y purinoceptor 2 [1] = target: T1, P2Y purinoceptor 2 (Homo sapiens, UniProt P41231); assay: Agonist activity at human P2Y2 receptor expressed in human 1321N1 cells assessed as stimulation of PLC-induced [3H]inositol phosphate production after 30 mins by scintillation counting
In short: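 Stable 1321N1 astrocytoma lines made by retroviral expression of the receptor. Cells plated 20,000/well two days ahead and labelled 16 h in serum-free, inositol-free DMEM with 1.0 μCi [3H]myo-inositol. Agonist added in HBSS with 100 mM Hepes pH 7.3 (five-fold stock) and 50 mM LiCl, 30 min at 37°C. Stopped with cold 50 mM formic acid, neutralized, Dowex columns. EC50 by non-linear regression, triplicates, ≥3 experiments.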

P2Y purinoceptor 2 [2] = target: T1, P2Y purinoceptor 2; assay: Agonist activity at human P2Y2 receptor expressed in human 1321N1 cells assessed as stimulation of PLC-induced [3H]inositol phosphate production at 100 uM after 30 mins by scintillation counting relative to UTP
In short: (§1)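 Retrovirally generated stable 1321N1 lines labelled 16 h with 1.0 μCi [3H]myo-inositol in inositol-free DMEM. Analogues at 100 μM, 30 min at 37°C in Hepes pH 7.3/HBSS with LiCl. Total [3H]inositol phosphates taken by formic acid extraction and Dowex anion exchange, then scintillation counting. P2Y2 and P2Y4 responses expressed as % of 100 nM UTP; P2Y6 as % of 1 μM UDP. Mean ± S.E.M., ≥3 experiments.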

[3] = target: P2Y purinoceptor 4 (Homo sapiens) (UniProt P51582); assay: Agonist activity at human P2Y4 receptor expressed in human 1321N1 cells assessed as stimulation of PLC-induced [3H]inositol phosphate production at 100 uM after 30 mins by scintillation counting; in short: as §1
[4] = target: P2Y purinoceptor 6 (Homo sapiens) (UniProt Q15077); assay: Agonist activity at human P2Y6 receptor expressed in human 1321N1 cells assessed as stimulation of PLC-induced [3H]inositol phosphate production at 100 uM after 30 mins by scintillation counting; in short: as §1
Sequence of P2Y purinoceptor 6 (Homo sapiens) (Q15077 whole entry): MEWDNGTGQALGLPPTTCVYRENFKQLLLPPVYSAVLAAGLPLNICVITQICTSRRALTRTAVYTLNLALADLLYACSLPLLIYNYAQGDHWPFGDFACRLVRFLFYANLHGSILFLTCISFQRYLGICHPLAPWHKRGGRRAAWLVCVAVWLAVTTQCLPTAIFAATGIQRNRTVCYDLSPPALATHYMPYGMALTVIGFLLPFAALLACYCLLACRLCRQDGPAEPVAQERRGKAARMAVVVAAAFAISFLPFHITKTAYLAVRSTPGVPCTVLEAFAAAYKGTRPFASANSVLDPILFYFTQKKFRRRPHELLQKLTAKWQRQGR

Sequence of P2Y purinoceptor 4 (Homo sapiens) (P51582 whole entry): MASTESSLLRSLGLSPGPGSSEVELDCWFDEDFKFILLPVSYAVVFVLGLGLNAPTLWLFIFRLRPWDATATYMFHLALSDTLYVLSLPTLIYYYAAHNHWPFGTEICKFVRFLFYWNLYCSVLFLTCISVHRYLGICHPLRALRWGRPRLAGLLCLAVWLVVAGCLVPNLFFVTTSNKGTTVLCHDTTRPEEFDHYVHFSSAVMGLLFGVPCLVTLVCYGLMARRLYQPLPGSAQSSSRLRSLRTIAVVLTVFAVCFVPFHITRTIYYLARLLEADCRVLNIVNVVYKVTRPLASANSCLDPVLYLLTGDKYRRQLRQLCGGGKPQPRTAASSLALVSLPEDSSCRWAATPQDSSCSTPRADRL
T1 sequence (P41231 whole entry): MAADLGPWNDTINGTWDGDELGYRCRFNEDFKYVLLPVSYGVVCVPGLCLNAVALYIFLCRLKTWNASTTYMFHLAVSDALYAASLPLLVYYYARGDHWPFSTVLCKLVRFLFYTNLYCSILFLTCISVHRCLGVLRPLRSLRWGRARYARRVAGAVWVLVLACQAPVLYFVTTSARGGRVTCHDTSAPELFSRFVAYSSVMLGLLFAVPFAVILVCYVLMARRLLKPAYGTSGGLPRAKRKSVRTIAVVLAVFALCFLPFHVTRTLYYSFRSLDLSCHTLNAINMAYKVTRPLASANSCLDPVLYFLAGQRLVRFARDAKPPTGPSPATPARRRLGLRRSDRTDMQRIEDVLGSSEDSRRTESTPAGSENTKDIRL

Row | Compound | EC50 (P2Y purinoceptor 2 [1]) [nM] | Emax (P2Y purinoceptor 2 [2]) [%] | Activity [3] | Activity [4]
1 | O=c1ccn([C@@H]2O[C@H](COP(=O)(O)OP(=O)(O)OP(=O)(O)O)[C@@H](O)[C@H]2O)c(=O)[nH]1 [URIDINE TRIPHOSPHATE] | 20 |  |  | 
2 | O=c1[nH]c(=O)n([C@@H]2O[C@H](CCP(=O)(O)O)[C@@H](O)[C@H]2O)cc1-c1ccc(F)cc1 | 400 | 43 | inactive | inactive
3 | O=c1[nH]c(=O)n([C@@H]2O[C@H](CCP(=O)(O)O)[C@@H](O)[C@H]2O)cc1-c1cccs1 | 500 | 35 | inactive | inactive
4 | O=c1[nH]c(=O)n([C@@H]2O[C@H](CCP(=O)(O)O)[C@@H](O)[C@H]2O)cc1-c1ccco1 | 700 | 45 | inactive | inactive
5 | O=c1ccn([C@@H]2O[C@H](CCP(=O)(O)O)[C@@H](O)[C@H]2O)c(=O)[nH]1 | 5100 | 32 |  | 
6 | O=c1ccn([C@@H]2O[C@H](OCP(=O)(O)O)[C@@H](O)[C@H]2O)c(=O)[nH]1 | > 20000 | 19 | inactive | inactive
7 | O=c1ccn([C@H]2[C@H](O)[C@H](O)[C@]3(CCP(=O)(O)O)C[C@H]23)c(=O)[nH]1 | 4000 |  |  | 
8 | O=c1[nH]c(=O)n([C@@H]2O[C@H](CCP(=O)(O)O)[C@@H](O)[C@H]2O)cc1-c1ccc2ccccc2c1 | 2100 | 54 | inactive | inactive
9 | O=c1ccn([C@@H]2O[C@H](CCP(=O)(O)O)[C@@H](O)[C@H]2Cl)c(=O)[nH]1 | > 20000 | 9 | inactive | inactive
10 | O=c1[nH]c(=O)n([C@@H]2O[C@H](CCP(=O)(O)O)[C@@H](O)[C@H]2O)cc1-c1csc2ccccc12 | > 20000 | 45 | inactive | inactive
11 | O=c1ccn([C@@H]2O[C@H](COP(=O)(O)OP(=O)(O)O)[C@@H](O)[C@H]2O)c(=O)[nH]1 |  |  |  | inactive
12 | N[C@@H]1[C@H](O)[C@@H](CCP(=O)(O)O)O[C@H]1n1ccc(=O)[nH]c1=O | > 20000 | 9 | inactive | inactive
13 | O=c1[nH]c(=O)n([C@@H]2O[C@H](CCP(=O)(O)O)[C@@H](O)[C@H]2O)cc1-c1ccccc1 | 1500 | 53 | inactive | inactive
14 | O=c1[nH]c(=O)n([C@@H]2O[C@H](CCP(=O)(O)O)[C@@H](O)[C@H]2O)cc1/C=C/c1ccccc1 | 3100 | 41 | inactive | inactive
15 | Cc1ccc(-c2cn([C@@H]3O[C@H](CCP(=O)(O)O)[C@@H](O)[C@H]3O)c(=O)[nH]c2=O)cc1 | 1000 | 41 | inactive | inactive
